# Entries after “also recorded” stand apart in the source; their conditions may differ. Like-named read-outs stand apart in the source and are kept apart here. acyl = not defined here
# B1: C5a: cationic proinflammatory glycoprotein, complement anaphylatoxin; ligand of C5aR1 (protein)
# chain: TLQKKIEEIAAKYKHSVVKKCCYDGACVNNDETCEQRAARISLGPRCIKAFTECCVVASQLRANISHKDMQLGR
# B2: Vilobelimab: anti-C5a antibody (antibody, chains of the INN, looked up, V domains shown)
# VH: QVQLQQSGPQLVRPGTSVKISCKASGYSFTTFWMDWVKQRPGQGLEWIGRIDPSDSESRLDQRFKDRATLTVDKSSSTVYMQLSSPTSEDSAVYYCARGNDGYYGFAYWGQGTLVTVSS
# VL: DIVLTQSPASLAVSLGQRATISCKASQSVDYDGDSYMKWYQQKPGQPPKLLIYAASNLQSGIPARFSGSGSGTDFTLNIHPVEEEDAATYYCQQSNEDPYTFGGGTKLEIK
# What was measured:
# C5a = assay: Effect of prednisone on SR3–C5a interaction by CD; assay type: binding, human; settings: 0.5 μM PDN, 0.35 μM SR3, 0.1 μM C5a, PBS, 25 °C; preliminary
# recombinant human C5a [1] = biological target: T1, recombinant human C5a (Homo sapiens, UniProt P01031); assay: Two-site CD study: ECL2 peptide; assay type: binding
# T1 sequence (P01031 678-751 limits assumed): B1 chain
# How it was run: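 Two-site CD: 0.1 μM recombinant human C5a was preincubated with 0.5 μM NT-peptide, then titrated with 0–1 μM ECL2 peptide. Far-UV CD was run at 25°C in 1× PBS (pH ∼ 7.4), with at least three scans (1 s time constant, 1 nm step). Each sample was prepared and read separately, and the signal of the corresponding free peptides was subtracted.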
# recombinant human C5a [2] = biological target: T1, recombinant human C5a; assay: Two-site fluorescence study: ECL2 peptide; assay type: binding; settings: 0.5–1 μM SR1
# How it was run: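 Two-site fluorescence: 0.1 μM C5a was preincubated with 0.5 μM NT-peptide and titrated with 0–1 μM ECL2 peptide. Readings were taken in 1× PBS (pH ∼ 7.4) at 25°C, with excitation at 278–280 nm, emission at 290–450 nm and 5 nm slits. Three scans were averaged and the free-peptide signal was subtracted.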
# [3] = up to 100 μM, in solution; ref not given ("has been reported"); cited from earlier work
# recombinant human C5a [4] = biological target: T1, recombinant human C5a; assay: CD titration of NT-peptides against recombinant human C5a; assay type: binding
# How it was run: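 Far-UV CD at 25°C in filtered, degassed 1× PBS (pH ∼ 7.4). Recombinant human C5a was held at 0.1 μM and NT-peptides (native Met1-Lys28 sequence or mutants) at 0–1 μM. Samples were incubated ≥1 h at 4°C, each prepared and read separately, with at least three scans (1 s time constant, 1 nm step). Free-peptide signal was subtracted, and data were converted to mean residue ellipticity, normalized and fitted by nonlinear regression for affinity.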
# [5] = Conformational analysis of free peptides by CD; assay type: physicochemical; settings: 1 μM, PBS pH ∼7.4, 25 °C; compared with SR3
# [6] = Intrinsic tyrosine fluorescence of free peptides; assay type: physicochemical; settings: at the working concentrations, 1× PBS pH ∼ 7.4, 25 °C
# recombinant human C5a [7] = biological target: T2, recombinant human C5a (human, UniProt P01031 678-751); assay: circular dichroism titration + other fluorescence titration
# T2 sequence (looked up): B1 chain
# recombinant human C5a [8] = biological target: T2, recombinant human C5a; assay: as above; remark: listed apart in the source
# C5aR1 = settings: cited from earlier work
# COVID-19 = settings: anti-C5a antibody; cited from earlier work
molecule,measurement,setting,value
"C[C@]12C=CC(=O)C=C1CC[C@@H]1[C@@H]2C(=O)C[C@@]2(C)[C@H]1CC[C@]2(O)C(=O)CO [PDN, prednisone]",response of PDN-preincubated C5a to SR3 compared to free C5a,C5a,comparatively weaker response
"SR1: native ECL2 sequence of C5aR1 (Tyr174-Arg198), acylated and amidated, carrying Cys188/Ser mutation (acyl-YRVVREEYFPPKVLSGVDYSHDKRR-NH2; reading uncertain)","CD response, C5a preincubated with SR3, 0.5 μM SR1","recombinant human C5a [1]; 0.1 μM C5a + 0.5 μM SR3, PBS, 25 °C, 0.5 μM SR1",substantially enhanced the CD signal
same,"CD response, C5a preincubated with SR3, 1 μM SR1 (vs 0.5 μM)","recombinant human C5a [1]; 0.1 μM C5a + 0.5 μM SR3, PBS, 25 °C, 1 μM SR1",did not change further
same,"CD response, C5a preincubated with SR4","recombinant human C5a [1]; 0.1 μM C5a + 0.5 μM SR4, compared to the C5a–SR3/C5a–SR5 system",relatively strong conformational response
same,"fluorescence response, C5a preincubated with SR3 or SR5",recombinant human C5a [2]; 0.1 μM C5a + 0.5 μM SR3 or SR5,consistent with the observation made in the CD; also recorded: modest change in fluorescence intensity
same,"fluorescence response, C5a preincubated with SR4",recombinant human C5a [2]; 0.1 μM C5a + 0.5 μM SR4,quenched appreciably
same,CD signature of free ECL2 peptide,[3],twisted short-stranded β-hairpin-like conformation
SR4 (MASFNYTTPAYGHYAAKATLDLNTPVAK),change of CD signal / conformation of C5a,"recombinant human C5a [4]; 0.1 μM C5a, 0-1 μM peptide, PBS pH ∼ 7.4, 25 °C",robust conformational alteration
same,binding affinity toward C5a in words,recombinant human C5a [4]; CD and fluorescence titration studies taken together (A1 and A2),could not be obtained reliably; also recorded: did not demonstrate a quantifiable binding affinity
same,effect of alanine mutations on conformational ordering,[5],can potentially affect the overall conformational ordering
same,intrinsic fluorescence,[6],very negligible
"MDSFNYTTPDYGHYDDKDTLDLNTPVDK (peptide, UniProt P21730 1-28, looked up) [SR3, native NT-peptide of C5aR1 (Met1-Lys28)]",Kd,recombinant human C5a [7],126 to 193 nM
"MDSFNATTPDAGHADDKDTLDLNTPVDK (peptide, UniProt P21730 1-28, looked up) [SR5, Tyr/Ala mutant NT-peptide of C5aR1 (Met1-Lys28)]",Kd,recombinant human C5a [7],105 to 123 nM
"acyl-YRVVREEYFPPKVLSGVDYSHDKRR-NH2 (peptide, UniProt P21730 174-198, looked up, reading uncertain) [SR1, ECL2 peptide of C5aR1 (Tyr174-Arg198)]",binding result,recombinant human C5a [8],binds
B1,potency toward C5aR1,C5aR1,nanomolar to picomolar potency
same,potency toward C5aR1,C5aR1; native-like conditions,picomolar–nanomolar potency
B2,outcome in COVID-19 treatment,COVID-19,favorable outcome
